# How the values were obtained:
# [1] = molecular target: T1, High affinity immunoglobulin epsilon receptor subunit alpha (Homo sapiens) (UniProt P12319); assay: (§1) Inhibition of anti-IgE antibody-stimulated histamine release in human basophills at 33 uM; type: functional
# T1 sequence (whole entry): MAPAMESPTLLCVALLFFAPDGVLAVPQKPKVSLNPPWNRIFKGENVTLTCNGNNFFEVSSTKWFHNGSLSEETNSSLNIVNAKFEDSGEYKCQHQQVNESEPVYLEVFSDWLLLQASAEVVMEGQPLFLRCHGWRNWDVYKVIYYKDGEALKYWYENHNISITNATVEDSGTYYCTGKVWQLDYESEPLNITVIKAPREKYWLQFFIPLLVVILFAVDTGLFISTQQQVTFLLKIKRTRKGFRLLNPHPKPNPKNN
# In short: (§2)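 Human leukocytes isolated after red-cell sedimentation, washed, suspended in buffer; preincubated with compound then challenged with anti-IgE. Released histamine measured by automated fluorometric assay; percent inhibition versus undrugged anti-IgE-challenged controls.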
# Cavia porcellus [2] = species: Cavia porcellus; assay: Inhibition of ovalbumin stimulated histamine release in guinea pig lung
# Homo sapiens [3] = species: Homo sapiens; assay: Inhibition of anti-IgE antibody stimulated histamine release in human lung; type: functional, organism-based
# In short: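 Grossly normal human lung from lobectomy, dissected, chopped into 25–75-mg fragments, washed, held overnight in Tyrode's buffer at room temperature, rewashed. About 400 mg tissue at 37 °C in Tyrode's for 10 min, drug or vehicle added, 10 min later anti-IgE (final 3:1000), 30 min further incubation, supernatant sampled for histamine.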
# Homo sapiens [4] = species: Homo sapiens; assay: Inhibition of anti-IgE antibody stimulated histamine release in human basophils; type: functional
# In short: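 Human leukocytes obtained after red-cell sedimentation, washed and suspended in buffer, preincubated with drug, then challenged with anti-IgE. Histamine quantified by automated fluorometric assay; percent inhibition vs nondrug anti-IgE-challenged controls. IC50 from threefold concentrations 1–100 μM.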
# [5] = molecular target: T1, High affinity immunoglobulin epsilon receptor subunit alpha (Homo sapiens); assay: (§3) Inhibition of anti-IgE antibody-stimulated histamine release in human basophills at 10 uM; type: functional; in short: as §2
# Homo sapiens [6] = species: Homo sapiens; assay: Inhibition of anti-IgE antibody-stimulated histamine release in human basophills at 33 uM; c = sample fluorescence interferes with the histamine assay; type: functional; in short: as §2
# Homo sapiens [7] = species: Homo sapiens; assay: as §3; type: functional; in short: as §2
# Homo sapiens [8] = species: Homo sapiens; assay: as §1; type: functional, organism-based; in short: as §2
# Cavia porcellus [9] = species: Cavia porcellus; assay: Inhibition of ovalbumin-stimulated histamine release in guinea pig lung; type: functional, organism-based
# Cavia porcellus [10] = species: Cavia porcellus; assay: Inhibition of ovalbumin-stimulated histamine release in guinea pig lung, at 75 uM compound concentration; […]; type: functional
# Homo sapiens [11] = species: Homo sapiens; assay: Inhibition of anti-IgE antibody stimulated histamine release in human lung, at 75 uM compound concentration; […]; type: functional
structure (smiles),measurement,setting,value
O=C(Nc1nn[nH]n1)c1c(OCc2ccccc2)c2ccccc2n1-c1ccccc1,inhibition,[1],< 25%
COc1ccc2c(c1)c(OC(C)C)c(C(=O)Nc1nn[nH]n1)n2-c1ccccc1,IC50,Cavia porcellus [2],26.7 µM
same,IC50,Homo sapiens [3],16.6 µM
same,IC50,Homo sapiens [4],15 µM
same,inhibition,[1],82%
same,inhibition,[5],46%
CCCCCCCCCOc1c(C(=O)Nc2nn[nH]n2)n(-c2ccccc2)c2ccc(OC)cc12,inhibition,Homo sapiens [6],Sample fluorescence interferes with histamine assay
CCOc1c(C(=O)Nc2nn[nH]n2)n(-c2ccccc2)c2ccc(OC)cc12,Inhibition,Homo sapiens [7],55%
same,inhibition,[1],73%
COc1ccc2c(c1)c(SC)c(C(=O)Nc1nn[nH]n1)n2-c1ccccc1,inhibition,[1],66%
same,inhibition,[5],20%
COc1ccc2[nH]c(C(=O)Nc3nn[nH]n3)c(OC(C)C)c2c1,inhibition,[1],62%
same,inhibition,[5],17%
CC(C)Oc1c(C(=O)Nc2nn[nH]n2)n(-c2ccccc2)c2cc(Cl)c(Cl)cc12,inhibition,[1],84%
same,inhibition,[5],40%
COc1ccc2c(c1)c(OC(C)C)c(C(=O)Nc1nn[nH]n1)n2Cc1ccccc1,inhibition,[1],69%
same,inhibition,[5],61%
CCOc1c(C(=O)Nc2nn[nH]n2)n(Cc2ccccc2)c2ccc(OC)cc12,inhibition,[1],55%
same,inhibition,[5],26%
COc1ccc2c(c1)c1oc(C(=O)Nc3nnn[nH]3)c(OC)c1n2-c1ccccc1.NC(N)=NCCC[C@H](N)C(=O)O,IC50,Homo sapiens [8],8.5 µM
same,IC50,Cavia porcellus [9],13.4 µM
CC(C)Oc1c(C(=O)Nc2nn[nH]n2)n(-c2ccccc2)c2ccc(Cl)cc12,inhibition,[1],72%
same,inhibition,[5],18%
COc1ccc2c(c1)c(OCc1ccccc1)c(C(=O)Nc1nn[nH]n1)n2-c1ccccc1,inhibition,[1],84%
same,inhibition,[5],43%
CC(C)Oc1c(C(=O)Nc2nn[nH]n2)n(-c2ccccc2)c2ccc(OCc3ccccc3)cc12,inhibition,[1],66%
same,inhibition,[5],65%
COc1ccc2c(c1)c(OC(C)C)c(-c1nn[nH]n1)n2-c1ccccc1,inhibition,[1],37%
same,inhibition,[5],25%
COc1ccc2c(c1)c(O)c(C(=O)Nc1nn[nH]n1)n2-c1ccccc1,inhibition,[1],< 25%
COc1ccc2c(c1)c(Oc1ccc([N+](=O)[O-])cc1)c(C(=O)Nc1nn[nH]n1)n2-c1ccccc1,inhibition,[1],< 25%
CCOc1c(C(=O)Nc2nn[nH]n2)[nH]c2ccc(OC)cc12,inhibition,[1],46%
same,inhibition,[5],7%
COc1ccc(-n2c(C(=O)Nc3nn[nH]n3)c(OC(C)C)c3ccccc32)cc1,inhibition,[1],< 25%
COc1ccc2c(c1)c(S(C)(=O)=O)c(C(=O)Nc1nn[nH]n1)n2-c1ccccc1,inhibition,[1],< 25%
COc1ccc2c(c1)cc(C(=O)Nc1nn[nH]n1)n2-c1ccccc1,inhibition,[1],< 25%
CC(C)Oc1c(C(=O)Nc2nn[nH]n2)n(-c2ccccc2)c2ccc(O)cc12,inhibition,[1],< 25%
O=C([O-])c1cc(=O)c2c(OCC(O)COc3cccc4oc(C(=O)[O-])cc(=O)c34)cccc2o1.[Na+].[Na+] [CROMOLYN SODIUM],Inhibition,Cavia porcellus [10],<=25%
same,Inhibition,Homo sapiens [11],<=25%
same,inhibition,[1],< 25%
COc1cccc2c1c(OC(C)C)c(C(=O)Nc1nn[nH]n1)n2-c1ccccc1,inhibition,[1],< 25%
COc1ccc2c(c1)c(OC)c(C(=O)Nc1nn[nH]n1)n2-c1ccccc1,inhibition,[1],74%
same,inhibition,[5],46%
Cc1ccc2c(c1)c(OC(C)C)c(C(=O)Nc1nn[nH]n1)n2-c1ccccc1,inhibition,[1],< 25%
CCCc1c2oc(C(=O)O)cc(=O)c2cc2c(=O)cc(C(=O)O)n(CC)c12 [NEDOCROMIL],Inhibition,Cavia porcellus [10],<=25%
same,Inhibition,Homo sapiens [11],<=25%
same,inhibition,[1],< 25%
COc1ccc(-n2c(C(=O)Nc3nn[nH]n3)c(OC(C)C)c3cc(OC)ccc32)cc1,inhibition,[1],49%
same,inhibition,[5],16%
COc1ccc2c(c1)c(OC(C)C)c(C(=O)Nc1nn[nH]n1)n2C,inhibition,[1],45%
same,inhibition,[5],18%
COc1ccc2c(c1)c(SC(C)C)c(C(=O)Nc1nn[nH]n1)n2-c1ccccc1,inhibition,[1],50%
same,inhibition,[5],13%
COc1ccc2c(c1)c(C(C)C)c(C(=O)Nc1nn[nH]n1)n2-c1ccccc1,inhibition,[1],< 25%
CC(C)Oc1c(C(=O)Nc2nn[nH]n2)n(-c2ccccc2)c2ccccc12,inhibition,[1],< 25%
CC(C)Oc1c(C(=O)Nc2nn[nH]n2)n(-c2ccccc2)c2ccc(Br)cc12,inhibition,[1],33%
same,inhibition,[5],7%
COc1ccc2c(c1)c(Sc1ccccc1)c(C(=O)Nc1nn[nH]n1)n2-c1ccccc1,inhibition,[1],82%
same,inhibition,[5],30%
COc1ccc2c(OC(C)C)c(C(=O)Nc3nn[nH]n3)n(-c3ccccc3)c2c1,inhibition,[1],50%
same,inhibition,[5],24%
